Laboratory results from ChEMBL document CHEMBL5252537, “Usnic Acid Benzylidene Analogues as Potent Mechanistic Target of Rapamycin Inhibitors for the Control of Breast Malignancies” (J Nat Prod, 2017).
The source made the active and inactive calls. No cut-off for these calls is given here.

Experiments:
[1] = Toxicity in athymic nude mouse xenografted with human MDA-MB-231/GFP cells at 10 mg/kg, ip measured after 34 days post inoculation; details: in vivo, 816 h
[2] = tested on: MDA-MB-231; experiment: Antimigratory activity in human MDA-MB-231 cells assessed as inhibition of cell migration after 23 hrs by scratch wound healing assay; format: functional, cell-based
In short: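 Cells seeded at 1 × 10^5/well and grown to a confluent monolayer, then scratched with a 200 μL pipet tip. Held 5 h in serum-free medium, then given medium with HGF (100 ng/mL) plus compound or DMSO. Norstictic acid (15 μM) was the positive control. Wound width photographed at 0 h and followed up to 24 h; cells MeOH-fixed. Percent migration from wound thickness versus DMSO wells; IC50 calculated.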

[3] = target: mTORC2 (Homo sapiens) (UniProt P42345+Q6R327+Q9BVC4+Q9BPZ7); experiment: Inhibition of mTORC2 in human MCF7 cells assessed as reduction in Akt phosphorylation at Ser473 residue at 0.25 to 0.5 uM by Western blot analysis; format: cell-based; details: dose 0.25-0.5 µM
In short: (§1)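 Cells seeded at 5 × 10^5 per 100 mm dish and allowed to attach overnight. Treated with compound or DMSO for 72 h (HGF 100 ng/mL added for MDA-MB-231). Lysed in RIPA buffer with protease inhibitors. 30 μg protein run on SDS-PAGE, transferred to PVDF, blocked in 5% BSA/TBST. Primary antibodies overnight at 4 °C, HRP secondary antibodies, chemiluminescent detection.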

[4] = tested on: MDA-MB-231; experiment: Anti-invasive activity in human MDA-MB-231 cells after 24 hrs […]; format: functional, cell-based; details: MDA-MB-231, 24 h
[5] = tested on: MCF7; experiment: Inhibition of colony formation in human MCF7 cells at 0.6 uM incubated for 8 days by inverted phase contrast microscopic analysis; format: functional; details: MCF7, 192 h, time 8 day
In short: (§2)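 Soft agar assay: 5 × 10^3 MCF-7 cells per well in a cell/agar matrix layered over a base agar layer. Overlaid with 10% serum medium containing 0.2 or 0.6 μM compound, or DMSO. Colonies photographed under inverted phase-contrast microscopy after 8 days. Matrix then solubilized, MTT added (4 h, 37 °C), detergent added, A570 read. Growth normalized to DMSO.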

[6] = tested on: MDA-MB-231; experiment: Induction of autophagy in human MDA-MB-231 cells assessed as autophagic vacuoles by microscopic analysis; format: functional, cell-based
In short: (§3)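 Cells of each line treated with compound and examined by light microscopy for autophagic vacuoles, compared with control cells.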

[7] = target: Serine/threonine-protein kinase mTOR (Homo sapiens) (UniProt P42345); experiment: Inhibition of mTOR in human […] cells assessed as reduction in p-S6K level at 0.25 to 0.5 uM by Western blot analysis; format: cell-based; details: MCF7, dose 0.25-0.5 µM
In short: as §1

[8] = target: Serine/threonine-protein kinase mTOR (Homo sapiens) (UniProt P42345); experiment: In vivo inhibition of mTOR in human MDA-MB-231/GFP cells xenografted in athymic nude mouse assessed as downregulation of phosphorylated S6K level at 10 mg/kg, ip
[9] = tested on: BT-474; experiment: Antiproliferative activity against human BT-474 cells incubated for 72 hrs by MTT assay; format: functional, cell-based; details: BT-474, 72 h
In short: (§4)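 Cells seeded at 5 × 10^3/well and allowed to attach overnight, then washed with PBS. Compound diluted from 10 mM DMSO stock into medium (100 ng/mL HGF added for c-Met-expressing cells), in triplicate, 72 h at 37 °C. MTT added for 4 h, formazan dissolved in DMSO, absorbance read at 570 nm. Cell numbers taken from a standard curve; IC50 calculated.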

[10] = tested on: MDA-MB-231; experiment: Antitumor activity against human MDA-MB-231/GFP cells xenografted in athymic nude mouse assessed as reduction in mean tumor volume at 10 mg/kg, ip measured after 34 days post inoculation (reference value: 1835 +/- 251 mm3); details: time 34 day
[11] = tested on: MDA-MB-231; experiment: Antitumor activity against human MDA-MB-231/GFP cells xenografted in athymic nude mouse assessed as inhibition of tumor growth at 10 mg/kg, ip administered for 3 weeks; set-up: scale not given: the % may be the effect or the level left
[12] = Toxicity in athymic nude mouse xenografted with human MDA-MB-231/GFP cells assessed as reduction in body weight at 10 mg/kg, ip measured after 34 days post inoculation; details: in vivo, 816 h
[13] = tested on: MCF7; experiment: Antiproliferative activity against human MCF7 cells incubated for 72 hrs by MTT assay; format: functional, cell-based; details: MCF7, 72 h
In short: as §4

[14] = target: Serine/threonine-protein kinase mTOR (Homo sapiens) (UniProt P42345); experiment: Inhibition of mTOR in human MDA-MB-231 cells assessed as reduction in p-S6K level at 0.25 to 0.5 uM by Western blot analysis; format: cell-based; details: dose 0.25-0.5 µM
In short: as §1

[15] = tested on: MDA-MB-231; experiment: Antiproliferative activity against human MDA-MB-231 cells incubated for 72 hrs by MTT assay; format: functional, cell-based; details: MDA-MB-231, 72 h
In short: as §4

[16] = tested on: MCF7; experiment: Induction of autophagy in human MCF7 cells assessed as autophagic vacuoles by microscopic analysis; format: functional, cell-based
In short: as §3

[17] = tested on: SK-BR-3; experiment: Antiproliferative activity against human SK-BR-3 cells incubated for 72 hrs by MTT assay; format: functional, cell-based; details: SK-BR-3, 72 h
In short: as §4

[18] = tested on: MCF7; experiment: Inhibition of colony formation in human MCF7 cells assessed as reduction in colony diameter at 0.2 uM incubated for 8 days by inverted phase contrast microscopic analysis (reference value: 50 micrometer); format: functional; details: time 8 day
In short: as §2

[19] = target: Serine/threonine-protein kinase mTOR (Homo sapiens) (UniProt P42345); experiment: In vivo inhibition of mTOR in human MCF7 cells xenografted in athymic nude mouse assessed as downregulation of phosphorylated S6K level at 10 mg/kg, ip
[20] = tested on: MCF7; experiment: Antitumor activity against human MCF7 cells xenografted in athymic nude mouse assessed as inhibition of tumor growth at 10 mg/kg, ip administered for 3 weeks; set-up: scale not given: the % may be the effect or the level left
[21] = tested on: SK-BR-3; experiment: Induction of autophagy in human SK-BR-3 cells assessed as autophagic vacuoles by microscopic analysis; format: functional, cell-based
In short: as §3

[22] = target: Serine/threonine-protein kinase mTOR (Homo sapiens) (UniProt P42345); experiment: Inhibition of mTOR in human […] cells assessed as reduction in phosphorylated 4E-BP1 level at 0.25 to 0.5 uM by Western blot analysis; format: cell-based; details: MCF7, dose 0.25-0.5 µM
In short: as §1

[23] = tested on: MCF7; experiment: Inhibition of colony formation in human MCF7 cells at 0.2 uM incubated for 8 days by inverted phase contrast microscopic analysis; format: functional; details: MCF7, 192 h, time 8 day
In short: as §2

[24] = tested on: MDA-MB-468; experiment: Antiproliferative activity against human MDA-MB-468 cells incubated for 72 hrs by MTT assay; format: functional, cell-based; details: MDA-MB-468, 72 h
In short: as §4

[25] = tested on: MCF7; experiment: Inhibition of colony formation in human MCF7 cells assessed as reduction in colony diameter at 0.6 uM incubated for 8 days by inverted phase contrast microscopic analysis (reference value: 50 micrometer); format: functional; details: time 8 day
In short: as §2

[26] = target: Serine/threonine-protein kinase mTOR (Homo sapiens) (UniProt P42345); experiment: In vivo inhibition of mTOR in human MDA-MB-231/GFP cells xenografted in athymic nude mouse assessed as downregulation of phosphorylated 4E-BP1 level at 10 mg/kg, ip

Compound: CC(=O)C1=C(O)C=C2Oc3c(C(=O)/C=C/c4ccc(OC(F)(F)F)cc4)c(O)c(C)c(O)c3[C@]2(C)C1=O
- Activity [1]: Non-Toxic
- Activity [2]: Dose-Dependent Effect
- IC50 ([2]; MDA-MB-231, 23 h): 510 nM
- inhibition [3]: Active
- IC50 [4]: 420 nM
- inhibition at 0.6 µM [5]: 75.3%
- Activity [6]: Active
- inhibition [7]: Active
- inhibition [8]: Active
- IC50 [9]: 390 nM
- Activity [10]: 692 mm3
- Activity [11]: 62.3%
- Activity [12]: Non-Toxic
- IC50 [13]: 280 nM
- inhibition [14]: Active
- IC50 [15]: 320 nM
- Activity [16]: Active
- IC50 [17]: 400 nM
- Activity [18]: 370 um
- inhibition [19]: Active
- Activity [20]: 64.8%
- Activity [21]: Active
- inhibition [22]: Active
- inhibition at 0.2 µM [23]: 22.9%
- IC50 [24]: 350 nM
- Activity [25]: 122 um
- inhibition [26]: Active
